Experimental data as given in the M2OR odorant receptor database.
Changes are numbered by the printed parent chain.

Experiments:
Conditions in all cases: stereoisomer not certain
OR2J2 (Homo sapiens) = biological target: T1, OR2J2 (Homo sapiens) (UniProt O76002)
T1 sequence (whole entry): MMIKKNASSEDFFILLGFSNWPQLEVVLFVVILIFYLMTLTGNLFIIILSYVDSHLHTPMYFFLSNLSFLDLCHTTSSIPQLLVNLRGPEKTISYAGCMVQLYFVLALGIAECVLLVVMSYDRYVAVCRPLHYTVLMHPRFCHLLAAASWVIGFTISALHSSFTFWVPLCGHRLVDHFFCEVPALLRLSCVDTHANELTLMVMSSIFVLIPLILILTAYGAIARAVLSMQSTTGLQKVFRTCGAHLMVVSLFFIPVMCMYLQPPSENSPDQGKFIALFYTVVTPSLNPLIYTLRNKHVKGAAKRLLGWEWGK
Method in brief: (§1)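 Transient luciferase assays in mammalian cell lines were common, though methods varied by source. The values come from published papers and their supplementary material, with extra details from the original authors when needed. Responsive refers to a measured signal the original authors judged statistically different from baseline, and non-responsive (inactive) to the remainder.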

OR2J1 (Homo sapiens) = biological target: T2, OR2J1 (Homo sapiens) (UniProt Q9GZK6)
T2 sequence (whole entry): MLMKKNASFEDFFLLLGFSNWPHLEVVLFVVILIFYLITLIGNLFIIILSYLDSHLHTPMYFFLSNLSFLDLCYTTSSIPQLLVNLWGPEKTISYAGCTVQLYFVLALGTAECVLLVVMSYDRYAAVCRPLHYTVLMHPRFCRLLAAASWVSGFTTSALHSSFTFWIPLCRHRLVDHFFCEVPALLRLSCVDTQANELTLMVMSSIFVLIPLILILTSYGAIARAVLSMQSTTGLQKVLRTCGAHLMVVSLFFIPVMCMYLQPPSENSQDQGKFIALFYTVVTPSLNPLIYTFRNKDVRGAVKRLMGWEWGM
Method in brief: as §1

OR2J3 (Homo sapiens) = biological target: T3, OR2J3 (Homo sapiens) (UniProt O76001)
T3 sequence (whole entry): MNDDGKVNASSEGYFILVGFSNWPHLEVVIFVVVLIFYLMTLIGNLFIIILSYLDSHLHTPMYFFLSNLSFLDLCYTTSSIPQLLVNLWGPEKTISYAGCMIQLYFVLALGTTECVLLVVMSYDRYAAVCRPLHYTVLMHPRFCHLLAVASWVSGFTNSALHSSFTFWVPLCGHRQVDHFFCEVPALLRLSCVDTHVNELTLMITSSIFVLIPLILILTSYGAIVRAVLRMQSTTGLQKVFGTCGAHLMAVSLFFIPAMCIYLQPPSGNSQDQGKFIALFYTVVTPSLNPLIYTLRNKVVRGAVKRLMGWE
Method in brief: as §1

OR2K2 (Homo sapiens) = biological target: T4, OR2K2 (Homo sapiens) (UniProt Q8NGT1)
T4 sequence (whole entry): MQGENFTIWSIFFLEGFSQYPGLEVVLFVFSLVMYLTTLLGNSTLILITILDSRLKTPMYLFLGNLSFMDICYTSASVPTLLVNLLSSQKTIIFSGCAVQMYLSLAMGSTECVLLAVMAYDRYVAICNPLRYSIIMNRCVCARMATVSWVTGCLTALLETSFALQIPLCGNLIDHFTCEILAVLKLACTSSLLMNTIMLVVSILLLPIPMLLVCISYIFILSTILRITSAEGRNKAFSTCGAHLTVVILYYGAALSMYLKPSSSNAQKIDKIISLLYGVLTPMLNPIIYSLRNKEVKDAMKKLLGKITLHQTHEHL
Method in brief: as §1

OR2H2 = test system: T5, OR2H2
T5 sequence (whole entry): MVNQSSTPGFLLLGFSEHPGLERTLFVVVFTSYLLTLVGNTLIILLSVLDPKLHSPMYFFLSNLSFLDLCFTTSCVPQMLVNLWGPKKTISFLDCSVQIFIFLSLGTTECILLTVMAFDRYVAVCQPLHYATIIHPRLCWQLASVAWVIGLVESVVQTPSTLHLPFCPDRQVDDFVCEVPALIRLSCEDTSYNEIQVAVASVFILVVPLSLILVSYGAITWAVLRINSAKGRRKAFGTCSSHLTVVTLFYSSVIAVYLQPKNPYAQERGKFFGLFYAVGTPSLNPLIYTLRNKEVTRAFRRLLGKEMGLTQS
Method in brief: as §1

OR2J1 L14I V182A = test system: T6, OR2J1 L14I V182A
T6 sequence (whole entry): T2 sequence (whole entry) with L14I, V182A
Method in brief: as §1

OR2J2 = test system: T7, OR2J2
T7 sequence (whole entry): T1 sequence (whole entry) with H74Y, A111T, A146V, A218T
Method in brief: as §1

OR2J3 = test system: T8, OR2J3
T8 sequence (whole entry): T3 sequence (whole entry) with V228I, I261M
Method in brief: as §1

OR2J1 [1] = test system: OR2J1
Method in brief: as §1

OR2J1 [2] = test system: OR2J1; remark: listed apart in the source
Method in brief: as §1
Target sequence in this assay (as listed by the source): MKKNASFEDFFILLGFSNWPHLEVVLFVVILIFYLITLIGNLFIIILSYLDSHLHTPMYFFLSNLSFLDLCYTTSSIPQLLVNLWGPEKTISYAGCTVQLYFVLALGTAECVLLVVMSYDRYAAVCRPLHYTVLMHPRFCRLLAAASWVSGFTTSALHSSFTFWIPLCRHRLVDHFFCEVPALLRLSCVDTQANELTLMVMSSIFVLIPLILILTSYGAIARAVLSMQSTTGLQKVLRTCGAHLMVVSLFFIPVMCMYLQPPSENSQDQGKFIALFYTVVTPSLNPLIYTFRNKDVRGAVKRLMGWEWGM

Measured: odorant receptor agonist call;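 note: active if original authors judged signal statistically different from baseline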

CCC(=O)O
inactive: OR2J2 (Homo sapiens)

CC1CCCCCCCCCCCCC(=O)C1 (stereo unspecified)
inactive: OR2J1 (Homo sapiens) | OR2J2 (Homo sapiens) | OR2J3 (Homo sapiens) | OR2K2 (Homo sapiens)

CCCCC(=O)O
inactive: OR2J2 (Homo sapiens)

CCC1OC(C)=C(O)C1=O (stereo unspecified)
not listed: OR2J2 (Homo sapiens) | OR2J1 [1] | OR2J1 [2]
inactive: all other assays above

CCCCC(C)=O
inactive: OR2J2 (Homo sapiens)

CCC1OC(=O)C(O)=C1C (stereo unspecified)
not listed: OR2J2 (Homo sapiens) | OR2J1 [1] | OR2J1 [2]
inactive: all other assays above

CCCCCCCCCS
inactive: OR2J2 (Homo sapiens)

CCCCC(S)C(C)CO (stereo unspecified)
inactive: OR2J1 (Homo sapiens) | OR2J2 (Homo sapiens) | OR2J3 (Homo sapiens) | OR2K2 (Homo sapiens)

CCC(S)C(C)CO (stereo unspecified)
inactive: OR2J1 (Homo sapiens) | OR2J2 (Homo sapiens) | OR2J3 (Homo sapiens) | OR2K2 (Homo sapiens)

CCCCCCC=CCCC=O
not listed: OR2J2 | OR2J1 [1] | OR2J1 [2]
inactive: all other assays above

Cc1cnc(C)c(C)n1
not listed: OR2J2 (Homo sapiens) | OR2J1 [1] | OR2J1 [2]
inactive: all other assays above

CCCCCCC(C)=O
inactive: OR2J2 (Homo sapiens)

CC12CCC(CC1=O)C2(C)C (stereo unspecified)
inactive: OR2J2 (Homo sapiens)

O=C1CCOc2ccccc21
inactive: OR2J2 (Homo sapiens)

O=c1ccc2ccccc2o1
inactive: OR2J1 [1]
active: OR2J2 (Homo sapiens)

CCCC(S)CCOC(C)=O (stereo unspecified)
not listed: OR2J2 (Homo sapiens) | OR2J1 [1] | OR2J1 [2]
inactive: all other assays above

CC(CO)CS (stereo unspecified)
inactive: OR2J1 (Homo sapiens) | OR2J2 (Homo sapiens) | OR2J3 (Homo sapiens) | OR2K2 (Homo sapiens)

COc1cc(C(=O)O)ccc1O
inactive: OR2J2 (Homo sapiens)

CC(=O)OCC=C(C)C
inactive: OR2J2 (Homo sapiens)

CCCCCC(S)C(C)CO (stereo unspecified)
inactive: OR2J1 (Homo sapiens) | OR2J2 (Homo sapiens) | OR2J3 (Homo sapiens) | OR2K2 (Homo sapiens)

CC1=C(O)C(=O)OC1C (stereo unspecified)
not listed: OR2J2 (Homo sapiens) | OR2J1 [1] | OR2J1 [2]
inactive: all other assays above

CC(C)=CCCC(C)CCO (stereo unspecified)
inactive: OR2J2 (Homo sapiens)

CC(=O)c1c(C)c([N+](=O)[O-])c(C(C)(C)C)c([N+](=O)[O-])c1C
inactive: OR2J1 (Homo sapiens) | OR2J2 (Homo sapiens) | OR2J3 (Homo sapiens) | OR2K2 (Homo sapiens)

CCCCCC(=O)C(C)C(C)=O (stereo unspecified)
inactive: OR2J1 (Homo sapiens) | OR2J2 (Homo sapiens) | OR2J3 (Homo sapiens) | OR2K2 (Homo sapiens)

CC1=C(O)C(=O)C(C)O1 (stereo unspecified)
not listed: OR2J2 (Homo sapiens) | OR2J1 [1] | OR2J1 [2]
inactive: all other assays above

CCCC(C)=O
inactive: OR2J2 (Homo sapiens)

CCCCCCCCC(=O)O
inactive: OR2J2 (Homo sapiens)

CC1=NC(C)C(C)S1 (stereo unspecified)
not listed: OR2J2 (Homo sapiens) | OR2J1 [1] | OR2J1 [2]
inactive: all other assays above

CCCC(C)=CC(=O)O
inactive: OR2J1 [2] | OR2J1 [1]

CCCCCCO
inactive: OR2J2 (Homo sapiens)
